These results are taken from ChEMBL document CHEMBL4433215, “SAR Studies and Biological Characterization of a Chromen-4-one Derivative as an Anti-Trypanosoma brucei Agent” (ACS Med Chem Lett, 2019).

Some results are limits rather than exact numbers.

The subject of series [1] is Trypanosoma brucei. The series is described as follows: Antitrypanosomal activity against Trypanosoma brucei bloodstream form assessed as parasite growth inhibition at 10 uM after 72 hrs by resazurin dye-based assay relative to control. In kind it is functional. The following applies: read-out: GI. The method, boiled down: (§1)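 T. brucei bloodstream forms were screened first. Compounds giving over 70% parasite growth inhibition then went to a full dose–response curve to derive EC50. Pentamidine was the reference.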
(In general: The colour change of resazurin is a common sign of viable cells or microbes.)

In series [2] the test system is Trypanosoma brucei. Put plainly: Antitrypanosomal activity against Trypanosoma brucei bloodstream form after 72 hrs by resazurin dye-based assay relative to control. The series is classed as functional, organism-based. In a few lines: as §1
Series [3] in a line: Cytotoxicity against human THP1 cells by MTT assay. The series is classed as cell-based, THP-1. (In general: Tetrazolium dyes change colour on reduction, which living cells bring about.)
The nature of series [4]: Selectivity index, ratio of CC50 for cytotoxicity against human THP1 cells to EC50 for antitrypanosomal activity against Trypanosoma brucei bloodstream form. The conditions noted are these: read-out: Ratio CC50/EC50. The series is classed as toxicity, cell-based.
The target of series [5] is Voltage-gated inwardly rectifying potassium channel KCNH2 (Homo sapiens, UniProt Q12809). The series is described as follows: Inhibition of human ERG at 10 uM after 2 hrs by fluorescence polarization assay. The method, boiled down:
(§2)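 Single-concentration screen at 10 μM within an early in vitro ADME-tox panel, covering cytotoxicity in A549 cells and hERG inhibition.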
In general terms: Fluorescence polarisation rises when a labelled molecule tumbles more slowly, as on binding a larger partner.

The next series has as its system 786-0. Put plainly: Mitochondrial toxicity in human 786-O cells at 10 uM after 6 hrs by MitoTracker Red chloromethyl-X-rosamine based assay. The series is classed as cell-based. The following applies: 786-0, 6 h.
Series [6] is described as follows: Cytotoxicity against human A549 cells assessed as cell growth at 10 uM after 48 hrs by cell-titer-Glo assay relative to control. The series is classed as cell-based. The following applies: read-out: Activity. In a few lines:
as §2

Chain of Voltage-gated inwardly rectifying potassium channel KCNH2 (Q12809 whole entry): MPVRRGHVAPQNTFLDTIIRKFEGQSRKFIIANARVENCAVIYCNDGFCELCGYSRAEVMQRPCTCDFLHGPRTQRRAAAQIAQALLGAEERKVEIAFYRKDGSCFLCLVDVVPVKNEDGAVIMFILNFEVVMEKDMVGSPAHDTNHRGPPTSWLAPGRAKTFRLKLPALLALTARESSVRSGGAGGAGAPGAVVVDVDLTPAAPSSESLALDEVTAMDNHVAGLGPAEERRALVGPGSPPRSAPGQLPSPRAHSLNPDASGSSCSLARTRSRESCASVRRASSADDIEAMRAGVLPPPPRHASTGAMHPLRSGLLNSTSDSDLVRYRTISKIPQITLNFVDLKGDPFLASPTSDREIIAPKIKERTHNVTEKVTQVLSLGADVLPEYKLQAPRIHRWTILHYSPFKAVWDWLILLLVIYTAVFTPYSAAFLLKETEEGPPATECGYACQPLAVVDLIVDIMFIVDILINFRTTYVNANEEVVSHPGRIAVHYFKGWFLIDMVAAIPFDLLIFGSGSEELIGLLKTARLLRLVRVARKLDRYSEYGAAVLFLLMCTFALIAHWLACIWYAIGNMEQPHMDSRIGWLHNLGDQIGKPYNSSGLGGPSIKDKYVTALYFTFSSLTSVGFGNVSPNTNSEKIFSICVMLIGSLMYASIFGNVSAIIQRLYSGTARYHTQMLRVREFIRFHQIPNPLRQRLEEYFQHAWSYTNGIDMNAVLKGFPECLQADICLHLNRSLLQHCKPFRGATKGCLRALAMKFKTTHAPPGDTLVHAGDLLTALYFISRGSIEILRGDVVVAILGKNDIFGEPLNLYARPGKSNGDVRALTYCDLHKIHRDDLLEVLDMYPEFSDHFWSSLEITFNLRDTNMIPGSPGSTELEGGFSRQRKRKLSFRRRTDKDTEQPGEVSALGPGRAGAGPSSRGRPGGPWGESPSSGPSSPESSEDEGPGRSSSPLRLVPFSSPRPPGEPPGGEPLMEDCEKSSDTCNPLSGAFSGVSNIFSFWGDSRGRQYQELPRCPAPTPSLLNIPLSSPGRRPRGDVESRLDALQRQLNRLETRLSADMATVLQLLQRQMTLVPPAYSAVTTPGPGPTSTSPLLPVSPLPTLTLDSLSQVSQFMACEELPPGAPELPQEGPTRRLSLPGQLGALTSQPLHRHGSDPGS

In general, EC50 refers to the midpoint of the concentration-response curve. The CC50 is the concentration at which the toxic effect on the cells reaches its halfway point. Take `O=c1c(O)c(-c2ccc3c(c2)OCO3)oc2ccccc12`: the inhibition of growth at 10 µM in the series with Trypanosoma brucei [1] is 100%. The compound further displayed an EC50 in the series with Trypanosoma brucei [2] of 2.9 µM. For the same compound, in series [3], the CC50 lay in the range of 12.5 to 25 µM. For the same compound, the selectivity ratio in series [4] is 4. Besides, in series [5], the “inhibition (INH)” value is listed as “Not Active”. The Activity result in the series with 786-0 is recorded as “Non-Toxic”.
Regarding `O=c1c(O)c(-c2ccc3c(c2)OCO3)oc2ccc(F)cc12`, the inhibition of growth at 10 µM in the series on Trypanosoma brucei [1] worked out at 7%. Moreover, in series [3], the CC50 lay in the range of 12.5 to 25 µM. Further, the “inhibition (INH)” value in series [5] was “Not Active”. Further, the Activity result with 786-0 was “Non-Toxic”.
In the case of `COc1ccc2c(=O)c(OC(=O)C(C)(C)C)c(-c3ccc4c(c3)OCO4)oc2c1`, the inhibition of growth at 10 µM in the series on Trypanosoma brucei [1] is 100%. Moreover, the EC50 with Trypanosoma brucei [2] is 1.1 µM. In addition, the CC50 in series [3] is greater than 100 µM. For the same compound, in series [4], the selectivity ratio was greater than 92. Also, the “inhibition (INH)” value in series [5] is “Not Active”. In addition, the Activity result with 786-0 is on record as “Non-Toxic”.
As for `COc1ccc2c(=O)c(OC(=O)C(C)C)c(-c3ccc4c(c3)OCO4)oc2c1`, the inhibition of growth at 10 µM with Trypanosoma brucei [1] came to 98%. The EC50 with Trypanosoma brucei [2] was found to be 0.5 µM. Besides, the CC50 in series [3] is less than 12.5 µM. For the same compound, the selectivity ratio in series [4] stood at 24. For the same compound, the “inhibition (INH)” value in series [5] is reported as “Not Active”. In the series with 786-0, the Activity entry is on record as “Non-Toxic”. The viability at 48 h, 10 µM in series [6] is less than 0%.
Take `COc1ccc2c(=O)c(O)c(-c3ccc4c(c3)CCO4)oc2c1`: the inhibition of growth at 10 µM in the series with Trypanosoma brucei [1] is 100%. The same compound yielded an EC50 with Trypanosoma brucei [2] of 3.1 µM. In series [3], this compound gave a CC50 of 25 to 50 µM. The selectivity ratio in series [4] turned out to be 8. Moreover, the “inhibition (INH)” value in series [5] was “Not Active”. Besides, the Activity entry with 786-0 was “Non-Toxic”.
Turning to `Cc1ccc2c(=O)c(O)c(-c3ccc4c(c3)OCO4)oc2c1`, the inhibition of growth at 10 µM in the series with Trypanosoma brucei [1] came out at 99%. Further, in the series on Trypanosoma brucei [2], the EC50 was 0.4 µM. In series [3], this compound gave a 50% cytotoxic concentration (CC50) of 12.5 to 25 µM. For the same compound, the selectivity ratio in series [4] was found to be 31. In addition, the “inhibition (INH)” value in series [5] is reported as “Not Active”. Moreover, the Activity entry in the series on 786-0 is “Non-Toxic”.
With `CCOc1c(-c2ccc3c(c2)OCO3)oc2cc(OC)ccc2c1=O`, the inhibition of growth at 10 µM in the series with Trypanosoma brucei [1] was found to be 18%. Moreover, the EC50 with Trypanosoma brucei [2] is greater than 10 µM. The CC50 in series [3] lay in the range of 50 to 100 µM. Further, in series [5], the “inhibition (INH)” value is recorded as “Not Active”. The Activity entry in the series with 786-0 was “Non-Toxic”.
For the compound `COc1ccc2c(=O)c(OC(C)=O)c(-c3ccc4c(c3)OCO4)oc2c1`, the inhibition of growth at 10 µM with Trypanosoma brucei [1] is 100%. In addition, a half-maximal effect with Trypanosoma brucei [2] (EC50) was put at 0.3 µM. For the same compound, the CC50 in series [3] was less than 12.5 µM. For the same compound, the selectivity ratio in series [4] came to 46. For the same compound, the “inhibition (INH)” value in series [5] is “Not Active”. Also, in the series with 786-0, the Activity result is “Non-Toxic”.
Regarding `COc1ccc2c(=O)c(OC(=O)N(C)C)c(-c3ccc4c(c3)OCO4)oc2c1`, in the series with Trypanosoma brucei [1], the inhibition of growth at 10 µM is 25%. In the series with Trypanosoma brucei [2], the EC50 is greater than 10 µM. For the same compound, in series [3], the CC50 is greater than 100 µM. In addition, the “inhibition (INH)” value in series [5] is on record as “Not Active”. In addition, the Activity entry with 786-0 was “Non-Toxic”.
With `O=c1c(O)c(-c2ccc3c(c2)OCO3)oc2ccc(Br)cc12`, in the series on Trypanosoma brucei [1], the inhibition of growth at 10 µM was 38%. For the same compound, the 50% cytotoxic concentration (CC50) in series [3] lay in the range of 12.5 to 25 µM. For the same compound, the “inhibition (INH)” value in series [5] is given as “Not Active”. Besides, in the series on 786-0, the Activity result was “Non-Toxic”.
`O=c1c(O)c(-c2ccc3c(c2)OCO3)oc2cc(Cl)ccc12`: in the series on Trypanosoma brucei [1], the inhibition of growth at 10 µM is 83%. Further, the midpoint of the response in the series on Trypanosoma brucei [2], the EC50, lay at 3.8 µM. In series [3], this compound displayed a CC50 of less than 12.5 µM. Also, the selectivity ratio in series [4] came out at 3. The “inhibition (INH)” value in series [5] is listed as “Not Active”. The Activity entry in the series with 786-0 is “Non-Toxic”. Also, the viability at 48 h, 10 µM in series [6] is less than 0%.
As for `CCCCC(=O)Oc1c(-c2ccc3c(c2)OCO3)oc2cc(OC)ccc2c1=O`, the inhibition of growth at 10 µM with Trypanosoma brucei [1] was 100%. The compound also registered an EC50 with Trypanosoma brucei [2] of 0.6 µM. For the same compound, in series [3], the CC50 is less than 12.5 µM. For the same compound, the selectivity ratio in series [4] amounted to 22. The “inhibition (INH)” value in series [5] was “Not Active”. The Activity result in the series with 786-0 was “Non-Toxic”.
For the compound `O=c1c(O)c(-c2ccc3c(c2)OCO3)oc2cc(F)ccc12`, the inhibition of growth at 10 µM in the series on Trypanosoma brucei [1] is 98%. In the series on Trypanosoma brucei [2], the EC50 is 2.4 µM. The compound further had a CC50 in series [3] of less than 12.5 µM. Moreover, the selectivity ratio in series [4] is 8. For the same compound, in series [5], the “inhibition (INH)” value is “Not Active”. Also, the Activity result with 786-0 is on record as “Non-Toxic”.
As to `CCCOc1c(-c2ccc3c(c2)OCO3)oc2cc(OC)ccc2c1=O`, the inhibition of growth at 10 µM with Trypanosoma brucei [1] came out at 20%. The compound further returned an EC50 with Trypanosoma brucei [2] greater than 10 µM. For the same compound, the CC50 in series [3] is 12.5 to 25 µM. For the same compound, in series [5], the “inhibition (INH)” value is given as “Not Active”. In the series with 786-0, the Activity entry is “Non-Toxic”.
Regarding `COc1ccc2oc(-c3ccc4c(c3)OCO4)c(O)c(=O)c2c1`, the inhibition of growth at 10 µM in the series with Trypanosoma brucei [1] amounted to 19%. The compound also returned a CC50 in series [3] of less than 12.5 µM. In series [5], the “inhibition (INH)” value was “Not Active”. Moreover, in the series on 786-0, the Activity result was “Non-Toxic”.
On to `COc1ccc2c(=O)c(O)c(-c3ccc4c(c3)OC(F)(F)O4)oc2c1`, for which, in the series with Trypanosoma brucei [1], the inhibition of growth at 10 µM worked out at 47%. The compound further came in with an EC50 in the series on Trypanosoma brucei [2] greater than 10 µM. The same compound registered a CC50 in series [3] greater than 100 µM. Moreover, in series [5], the “inhibition (INH)” value is recorded as “Not Active”. In addition, in the series on 786-0, the Activity result was “Non-Toxic”.
`O=c1c(O)c(-c2ccc3c(c2)OCO3)oc2ccc(Cl)cc12`: the inhibition of growth at 10 µM in the series with Trypanosoma brucei [1] was found to be 13%. Also, the CC50 in series [3] was less than 12.5 µM. In addition, the “inhibition (INH)” value in series [5] was “Not Active”. Moreover, the Activity entry in the series with 786-0 is on record as “Non-Toxic”.
Consider `COc1ccc2c(=O)c(O)c(-c3ccc4c(c3)OCCO4)oc2c1`, for which the inhibition of growth at 10 µM with Trypanosoma brucei [1] came out at 71%. In the series on Trypanosoma brucei [2], this compound returned an EC50 greater than 10 µM. Besides, the CC50 in series [3] lay in the range of 50 to 100 µM. Further, in series [5], the “inhibition (INH)” value is recorded as “Not Active”. The Activity result with 786-0 is “Non-Toxic”.
On to `Cc1ccc2oc(-c3ccc4c(c3)OCO4)c(O)c(=O)c2c1`, for which the inhibition of growth at 10 µM with Trypanosoma brucei [1] came to 99%. In addition, the midpoint of the response with Trypanosoma brucei [2], the EC50, lay at 4.1 µM. In addition, the CC50 in series [3] was less than 12.5 µM. The selectivity ratio in series [4] worked out at 3. Further, the “inhibition (INH)” value in series [5] is given as “Not Active”. Moreover, in the series on 786-0, the Activity entry was “Non-Toxic”.
As to `COc1ccc2c(=O)c(OC(=O)C3CCCCC3)c(-c3ccc4c(c3)OCO4)oc2c1`, the inhibition of growth at 10 µM in the series on Trypanosoma brucei [1] amounted to 98%. The same compound came in with an EC50 in the series with Trypanosoma brucei [2] of 0.5 µM. Moreover, in series [3], the CC50 lay within 12.5 to 25 µM. In addition, the selectivity ratio in series [4] was 25. For the same compound, in series [5], the “inhibition (INH)” value is on record as “Not Active”. The Activity entry in the series on 786-0 is reported as “Non-Toxic”.
Usually IC50 stands for the concentration needed to halve the response being measured. Take `N=C(N)c1ccc(OCCCCCOc2ccc(C(=N)N)cc2)cc1` [PENTAMIDINE]: the IC50 with Trypanosoma brucei [2] came out at 0.00155 µM.
